Data reported in ChEMBL document CHEMBL4251647, “Synthesis, anticancer activity and mechanism of action of new thiazole derivatives” (Eur J Med Chem, 2018).

Columns and labels:
[1] = test system: HL-60; assay: Cytotoxicity against human HL60 cells assessed as inhibition of cell viability after 72 hrs by MTT assay; format: functional, cell-based; settings: HL-60, 72 h
Procedure, shortened: (§1)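 MTT assay. Leukaemic lines were seeded at 3 x 10^5 cells/mL and adherent lines at 1 x 10^5 cells/mL, then preincubated 24 h. Compounds were added at 0.098–25.0 µg/mL for 72 h, with MTT for the last 3 h. Formazan was dissolved in DMSO and read at 560 nm. IC50 came from regression; triplicate, two independent experiments.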

[2] = test system: HL-60; assay: Cytotoxicity against human HL60 cells assessed as inhibition of cell viability at 25 ug/ml after 72 hrs by MTT assay relative to control; format: functional; settings: HL-60, 72 h
Procedure, shortened: (§2)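 Single-concentration MTT screen at 25 µg/mL for 72 h. Seeding was 3 x 10^5 cells/mL (HL-60, K562) or 1 x 10^5 cells/mL (adherent), with 24 h preincubation. MTT was added for the final 3 h, formazan dissolved in DMSO and absorbance read at 560 nm. Results are given as percent inhibition ± SD.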

[3] = test system: K562; assay: Cytotoxicity against human K562 cells assessed as inhibition of cell viability after 72 hrs by MTT assay; format: functional, cell-based; settings: K562, 72 h; procedure, shortened: as §1
[4] = test system: PBMC; assay: Cytotoxicity against human PBMC cells assessed as inhibition of cell viability after 72 hrs by alamar blue assay; format: cell-based
Procedure, shortened: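 PBMC from healthy donors were grown in RPMI-1640 with 20% FBS and 2% phytohaemagglutinin, then plated at 10^6 cells/mL. After 24 h, compounds (0.048–25 µg/mL, in DMSO) were added for 72 h. Resazurin was added for the final 24 h and absorbance read at 570 and 595 nm as percent of control.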

[5] = test system: HEp-2; assay: Cytotoxicity against human Hep2 cells assessed as inhibition of cell viability at 25 ug/ml after 72 hrs by MTT assay relative to control; format: functional; settings: HEp-2, 72 h; procedure, shortened: as §2
[6] = test system: K562; assay: Cytotoxicity against human K562 cells assessed as inhibition of cell viability at 25 ug/ml after 72 hrs by MTT assay relative to control; format: functional; settings: K562, 72 h; procedure, shortened: as §2
[7] = test system: HEp-2; assay: Cytotoxicity against human Hep2 cells assessed as inhibition of cell viability after 72 hrs by MTT assay; format: functional, cell-based; settings: HEp-2, 72 h; procedure, shortened: as §1
[8] = test system: NCI-H292; assay: Cytotoxicity against human NCI-H292 cells assessed as inhibition of cell viability at 25 ug/ml after 72 hrs by MTT assay relative to control; format: functional; settings: NCI-H292, 72 h; procedure, shortened: as §2
[9] = test system: HT-29; assay: Cytotoxicity against human HT-29 cells assessed as inhibition of cell viability at 25 ug/ml after 72 hrs by MTT assay relative to control; format: functional; settings: HT-29, 72 h; procedure, shortened: as §2
[10] = test system: NCI-H292; assay: Cytotoxicity against human NCI-H292 cells assessed as inhibition of cell viability after 72 hrs by MTT assay; format: functional, cell-based; settings: NCI-H292, 72 h; procedure, shortened: as §1
[11] = test system: Erythrocyte; assay: Hemolytic activity in human erythrocytes after 1 hr by spectrophotometric method; format: ADME, cell-based
Procedure, shortened: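 Human erythrocytes as a 2% suspension in 0.85% NaCl with 10 mM CaCl2 were exposed to 0.78–250 µg/mL for 1 h at room temperature. After centrifugation, released haemoglobin in the supernatant was read at 540 nm. Triton X-100 (1%) served as positive control; EC50 is the concentration giving 50% haemolysis.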

[12] = test system: HT-29; assay: Cytotoxicity against human HT-29 cells assessed as inhibition of cell viability after 72 hrs by MTT assay; format: functional, cell-based; settings: HT-29, 72 h; procedure, shortened: as §1
[13] = test system: K562; assay: Cytotoxicity against human K562 cells assessed as inhibition of cell viability by MTT assay; format: functional, cell-based; settings: TDE = time-dependent effect
[14] = test system: K562; assay: Cytotoxicity against human K562 cells assessed as inhibition of cell viability after 48 hrs by MTT assay; format: functional, cell-based; settings: K562, 48 h
Procedure, shortened: (§3)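 K562 cells (3 x 10^5 cells/mL, RPMI-1640 with 10% FBS) were treated with serial dilutions for 24 or 48 h. Viability was read by MTT (absorbance at 560 nm after DMSO solubilisation), and IC50 was obtained by regression.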

[15] = test system: K562; assay: Cytotoxicity against human K562 cells assessed as inhibition of cell viability after 24 hrs by MTT assay; format: functional, cell-based; settings: K562, 24 h; procedure, shortened: as §3
[16] = Selectivity index, ratio of IC50 for human PBMC to IC50 for human K562 cells; format: toxicity; settings: human PBMC and human K562 cells, read-out: Ratio IC50
Procedure, shortened: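 Ratio of IC50 in PBMC (Alamar blue, 72 h) to IC50 in K562 cells (MTT, 72 h), calculated as SI = IC50(PBMC)/IC50(K562).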

[17] = test system: K562; assay: Cell cycle arrest in human K562 cells assessed as accumulation at G1-phase at 0.2 uM after 48 hrs by flow cytometry (reference value: 45.54 +/- 1.34%); format: functional
Procedure, shortened: (§4)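 K562 cells seeded at 3 x 10^5 cells/mL in RPMI-1640 and exposed 48 h at 37 °C, 5% CO2. Cells were stained with propidium iodide (Guava cell cycle kit) and 5,000 events acquired by flow cytometry. Vehicle control was 0.1% DMSO. Two independent experiments, each in triplicate.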

[18] = test system: K562; assay: Cell cycle arrest in human K562 cells assessed as accumulation at S-phase at 0.2 uM after 48 hrs by flow cytometry (reference value: 17.39 +/- 0.84%); format: functional; procedure, shortened: as §4
[19] = test system: K562; assay: Induction of mitochondrial membrane potential depolarization in human K562 cells at 0.5 uM after 48 hrs by Rho-123 staining based flow cytometry (reference value: 12.24 +/- 0.61%); format: functional
[20] = test system: K562; assay: Induction of DNA damage in human K562 cells at 0.5 uM after 48 hrs by propidium iodide staining based flow cytometry (reference value: 3.62 +/- 0.37%); format: functional
[21] = test system: K562; assay: Cell cycle arrest in human K562 cells assessed as accumulation at G2/M-phase at 0.2 uM after 48 hrs by flow cytometry (reference value: 35.97 +/- 1.94%); format: functional; procedure, shortened: as §4

SMILES	IC50 [1]	inhibition at 25 µg/mL [2]	IC50 [3]	IC50 [4]	inhibition at 25 µg/mL [5]	inhibition at 25 µg/mL [6]	IC50 [7]	inhibition at 25 µg/mL [8]	inhibition at 25 µg/mL [9]	IC50 [10]	EC50 [11]	IC50 [12]	also measured
CNC(=S)N/N=C/c1ccc(C(F)(F)F)cc1	17.2 µM	94.6%	13.2 µM	93.3 µM	88.1%	82.6%	12.6 µM	93.3%	88.7%	20.8 µM	> 250 mg/L	5.06 µM	–
O=[N+]([O-])c1ccc(-c2csc(N/N=C/c3ccc(C(F)(F)F)cc3)n2)cc1	11.5 µM	80.2%	16.9 µM	53.2 µM	90%	87.2%	27.3 µM	96.3%	59.3%	7.41 µM	> 250 mg/L	> 63.6 µM	–
FC(F)(F)c1ccc(/C=N/Nc2nc(-c3cccc4ccccc34)cs2)cc1	–	39.1%	–	–	28.5%	44.9%	–	35.7%	45.8%	–	–	–	–
FC(F)(F)c1ccc(/C=N/Nc2nc(-c3ccccc3)cs2)cc1	–	40.6%	–	–	34.7%	–	–	49.8%	–	–	–	–	–
Cc1ccc(-c2csc(N/N=C/c3ccc(C(F)(F)F)cc3)n2)cc1	–	45.2%	–	–	59.9%	20.9%	–	62.3%	42.7%	–	–	–	–
Cc1sc(N/N=C/c2ccc(C(F)(F)F)cc2)nc1-c1ccccc1	–	30.9%	–	–	29.5%	25%	–	60.9%	46.2%	–	–	–	–
FC(F)(F)c1ccc(/C=N/NC(=S)Nc2ccccc2)cc1	–	37.7%	–	–	63.6%	71.2%	–	58.4%	74.7%	–	–	–	–
FC(F)(F)c1ccc(/C=N/Nc2nc(-c3ccc(Cl)cc3)cs2)cc1	–	61.4%	–	–	33%	50.5%	–	67.7%	40.1%	–	–	–	–
COc1ccc(-c2cs/c(=N/N=C/c3ccc(C(F)(F)F)cc3)n2-c2ccccc2)cc1	–	36.7%	–	–	81.8%	59.2%	–	66.3%	58.5%	–	–	–	–
Cn1c(-c2ccc(Cl)cc2Cl)cs/c1=N/N=C/c1ccc(C(F)(F)F)cc1	–	43.5%	–	–	33.5%	69.7%	–	35.7%	52.7%	–	–	–	–
FC(F)(F)c1ccc(/C=N/N=c2/scc(-c3ccc(Cl)cc3)n2-c2ccccc2)cc1	–	28.4%	–	–	58.7%	59%	–	87.8%	82.2%	–	–	–	–
Fc1ccc(-c2cs/c(=N/N=C/c3ccc(C(F)(F)F)cc3)n2-c2ccccc2)cc1	–	26.2%	–	–	22%	59.1%	–	41.8%	74.6%	–	–	–	–
COc1ccc(-c2cs/c(=N/N=C/c3ccc(C(F)(F)F)cc3)n2C)cc1	–	67.8%	–	–	53.7%	50.4%	–	68.3%	62.5%	–	–	–	–
N=C(S)N/N=C/c1ccc(C(F)(F)F)cc1	12.7 µM	95.3%	6.42 µM	80.2 µM	91.8%	87.2%	6.27 µM	89.5%	85.4%	10.8 µM	> 250 mg/L	9.02 µM	Activity [13]: Tde; IC50 [14]: 34 µM; IC50 [15]: > 101 µM; selectivity ratio [16]: 12.5
O=[N+]([O-])c1cccc(-c2csc(N/N=C/c3ccc(C(F)(F)F)cc3)n2)c1	29.3 µM	77.4%	10.2 µM	151 µM	84.3%	75.5%	34.2 µM	75.1%	79.4%	22.8 µM	> 250 mg/L	23.9 µM	–
FC(F)(F)c1ccc(/C=N/N=c2/scc(-c3ccc(Cl)cc3Cl)n2-c2ccccc2)cc1	–	14.4%	–	–	–	–	–	38.5%	–	–	–	–	–
FC(F)(F)c1ccc(/C=N/Nc2nc(-c3ccc(Br)cc3)cs2)cc1	–	46.7%	–	–	17.1%	25%	–	64.2%	67.4%	–	–	–	–
COc1cccc2c1C(=O)c1c(O)c3c(c(O)c1C2=O)C[C@@](O)(C(=O)CO)C[C@@H]3O[C@H]1C[C@H](N)[C@H](O)[C@H](C)O1 [DOXORUBICIN]	0.19 µM	–	1.38 µM	0.38 µM	–	–	1.21 µM	–	–	0.19 µM	–	0.69 µM	Activity [17]: 9.53%; Activity [18]: 10.67%; Activity [19]: 23.6%; Activity [20]: 19.69%; Activity [21]: 81.29%
Fc1ccc(-c2csc(N/N=C/c3ccc(C(F)(F)F)cc3)n2)cc1	–	58.1%	–	–	62.6%	61.6%	–	78.8%	70.1%	–	–	–	–
Cn1c(-c2ccc([N+](=O)[O-])cc2)cs/c1=N/N=C/c1ccc(C(F)(F)F)cc1	11.8 µM	83.2%	> 61.4 µM	140 µM	84.8%	59.8%	26.4 µM	44.1%	75.1%	> 61.4 µM	> 250 mg/L	47.8 µM	–
COc1ccc(-c2csc(N/N=C/c3ccc(C(F)(F)F)cc3)n2)cc1	3.67 µM	89.1%	> 66.2 µM	130 µM	78.2%	61.5%	11.3 µM	68.5%	76.2%	> 66.2 µM	> 250 mg/L	22.7 µM	–
FC(F)(F)c1ccc(/C=N/Nc2nc(-c3ccc(Cl)c(Cl)c3)cs2)cc1	4.23 µM	96.4%	> 60.1 µM	65.6 µM	83.5%	47.8%	10.4 µM	98.2%	84%	6.57 µM	> 250 mg/L	12.2 µM	–
